According to paper PMC12675685 (Parasitology Research, 2025):
Entries after “also recorded” stand apart in the source; their conditions may differ. Structures can show the parent of a compound that is named as a salt. Where two headings read alike, the source gives them in different places.

Legend:
[1] = test system: MDOK cells; experiment: Cytotoxicity on host cells; format: cell-based, sheep; conditions: for toxicity to MDOK cells, relative level: compared among the tested compounds; for IC50: read-out: IC50 in MDOK cells, CCK-8
[2] = test system: Babesia sp. Xinjiang; experiment: Anti-proliferation assay in Babesia sp. Xinjiang; format: cell-based; conditions: for inhibitory effect on BxjG5 proliferation: concentrations increased to 200 μM, data not shown; for inhibition of BxjG5 growth in vitro, in words: 48, 72 and 96 h
In short: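 Monoclonal BxjG5 line grown in RPMI 1640 with 20% FBS and 5% fresh sheep RBCs, 37 °C, humidified 5% CO2. Cultures seeded at 1% parasitemia with serial dilutions in medium (200 μΜ to 0.005 μΜ), run 48, 72 or 96 h, with drug-containing medium renewed every 48 h. DMSO controls (≤0.4%). Parasitemia counted on Giemsa smears (2,000–4,000 RBCs), inhibition taken relative to control, and curves fitted. Three experiments, triplicate wells.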

[3] = test system: Babesia divergens; conditions: cited from earlier work; for IC50: read-out: IC50 on B. divergens, ref Nehrbass-Stuedli et al. [2011]
[4] = test system: Babesia duncani; experiment: In vivo anti-Babesia activity in B. duncani-infected hamsters; parameters: species or system LVG Golden Syrian Hamsters; conditions: for effect on B. duncani growth in vivo, in words / day post-treatment on which mortality reached 100% / mean parasitemia (parasite burden): furamidine 2 mg/kg bw; for effect on B. duncani growth in vivo, in words: BIX-01294 7.35 mg/kg bw i.p.; for day post-treatment on which mortality reached 100% / mean parasitemia (parasite burden): i.p. daily for five days, BIX-01294 7.35 mg/kg bw
In short: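 Twenty 12-week-old hamsters were infected i.p. with 2,500 B. duncani-infected RBCs and split randomly into four equal groups. Dosing began once parasites appeared on Giemsa smears (parasitemia ≈ 1%): 200 μl i.p. daily for five days of vehicle (DMSO/PBS 1:1), test compounds or diminazene aceturate 20 mg/kg bw. Parasitemia was followed on smears and survival recorded. Groups were compared by one-way ANOVA with Tukey–Kramer.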

[5] = test system: Plasmodium falciparum; conditions: read-out: IC50 against Plasmodium falciparum; ref Malmquist et al. [2012]; cited from earlier work
[6] = test system: Babesia microti; experiment: In vivo anti-Babesia activity in B. microti-infected BALB/c mice; conditions: for effect on B. microti parasite burden in vivo, in words: furamidine 2 mg/kg bw, BIX-01294 10 mg/kg bw, DA 30 mg/kg bw i.p.
[7] = In vivo safety evaluation of furamidine in healthy BALB/c mice; conditions: 2 mg/kg bw i.p. daily for 5 consecutive days
In short: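 Healthy female BALB/c mice, 6–8 weeks old (n = 5/group), received vehicle (DMSO/PBS) or test compound i.p. daily for 5 days. Clinical signs were checked twice daily and weight each morning before dosing. Blood was taken retro-orbitally under isoflurane 24 h after the last dose: EDTA-K2 blood for haematology, serum for biochemistry. Livers were fixed in 4% paraformaldehyde and stained with H&E.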

[8] = test system: B. microti; conditions: ref Nehrbass-Stuedli et al. [2011], cited from earlier work
[9] = Babesia, 48 h, read-out: IC50 in Babesia sp. Xinjiang
[10] = Babesia, 72 h, read-out: IC50 in Babesia sp. Xinjiang
[11] = Babesia, 96 h, read-out: IC50 in Babesia sp. Xinjiang
[12] = Babesia, 96 h, read-out: IC50 on BxjG5 growth

CCN(CC)Cc1cc(Nc2ccnc3cc(Cl)ccc23)ccc1O [Amodiaquine]
toxicity to MDOK cells, relative level [1]: intermediate levels | IC50 [2, 9]: 33.2 ± 2.19 µM | IC50 [2, 10]: 23.9 ± 1.47 µM | IC50 [2, 11]: 26.6 ± 1.49 µM | IC50 [2, 12]: ~26 µM

COc1cc2nc(N3CCCN(C)CC3)nc(NC3CCN(Cc4ccccc4)CC3)c2cc1OC [BIX-01294]
inhibitory activity against B. divergens in vitro, in words ([3]; ref Vanheer and Kafsack [2021]): moderate inhibitory activity | IC50 [2, 9]: 0.47 ± 0.1 µM | IC50 [2, 10]: 0.35 µM | IC50 [2, 11]: 0.29 µM | IC50 [2, 12]: 0.29 to 0.47 µM | effect on B. duncani growth in vivo, in words [4]: did not appear to inhibit Babesia growth in vivo | day post-treatment on which mortality reached 100% [4]: 2 days | mean parasitemia (parasite burden) [4]: approximately 20% | IC50 [5]: 0.075 ± 0.036 µM | effect on B. microti parasite burden in vivo, in words [6]: did not appear to inhibit Babesia growth in vivo

CN1C(=O)[C@@]23C[C@]4([C@]56C[C@@]78SS[C@@](CO)(C(=O)N7[C@H]5Nc5ccccc56)N(C)C8=O)c5ccccc5N[C@@H]4N2C(=O)[C@]1(CO)SS3 [Chaetocin]
inhibition rate on MDOK cells ([1]; concentrations exceeded 10 μM): greater than 70% | IC50 [2, 9]: > 200 µM | IC50 [2, 10]: > 200 µM | IC50 [2, 11]: > 200 µM | inhibitory effect on BxjG5 proliferation [2]: did not observe any obvious inhibitory effect

CC(=O)NCC(=O)O.CC(=O)NCC(=O)O.N=C(N)c1ccc(N=NNc2ccc(C(=N)N)cc2)cc1 [DA, Diminazene Aceturate]
deaths until day 43 posttreatment ([4]; DA 20 mg/kg bw i.p. daily for five days): 0/4 | effect on B. microti parasite burden in vivo, in words [6]: effectively decreased the parasite burden

N=C(N)c1ccc(-c2ccc(-c3ccc(C(=N)N)cc3)o2)cc1 [Furamidine]
IC50 ([3]; strain 1903): 0.0368 µM | IC50 ([3]; strain 4201): 0.0358 µM | toxicity to MDOK cells, relative level [1]: intermediate levels | IC50 ([1]; 24 h): 98.81 ± 0.6 µM | IC50 ([1]; 48 h): 45.36 ± 0.43 µM | IC50 ([1]; 72 h): 43.01 ± 0.24 µM | inhibition of BxjG5 growth in vitro, in words [2]: effectively inhibit BxjG5 growth in vitro at nanomolar concentrations | IC50 [2, 9]: 0.03 µM | IC50 ([2]; Babesia, read-out: IC50 on BxjG5): 0.02 µM | effect on B. duncani growth in vivo, in words [4]: effectively inhibited the growth; also recorded: did not completely eliminate parasites | day post-treatment on which mortality reached 100% [4]: 6 days | mean parasitemia (parasite burden) [4]: less than 10% | body weight gain versus vehicle control [7]: no significant difference | hematological and biochemical analyses versus vehicle control [7]: no significant differences | liver histopathology (H&E) [7]: appeared normal | complete suppression of parasitemia up to day ([6]; furamidine 2 mg/kg): 50 dpi | day posttreatment on which parasitemia peaked ([6]; furamidine 2 mg/kg bw i.p.): 3 days | complete suppression of parasites through ([8]; 3.125 mg/kg): 13 days | anti-parasite activity in B. microti-infected NMRI mouse model, in words ([8]; 25 mg/kg): totally cure

CCCc1cc(C)[nH]c(=O)c1CNC(=O)c1cc(-c2ccnc(N3CCN(C)CC3)c2)cc2c1cnn2C(C)C [GSK343]
IC50 [2, 9]: 7.25 ± 0.75 µM | IC50 [2, 10]: 6.88 ± 0.51 µM | IC50 [2, 11]: 7.04 ± 0.56 µM

CCOCC1(COCC)CCC(c2[nH]ncc2CN(C)CCNC)CC1.Cl.Cl.Cl [GSK3368715]
IC50 ([1]; 24 h): > 100 µM | IC50 ([1]; 48 h): > 100 µM | IC50 ([1]; 72 h): > 100 µM | inhibitory effect on BxjG5 proliferation [2]: did not observe any obvious inhibitory effect | IC50 ([2]; read-out: IC50 in Babesia sp. Xinjiang, 48 h incubation, BxjG5): > 200 µM | IC50 ([2]; read-out: IC50 in Babesia sp. Xinjiang, 72 h incubation, BxjG5): > 200 µM | IC50 ([2]; read-out: IC50 in Babesia sp. Xinjiang, 96 h incubation, BxjG5): > 200 µM

O=C(Nc1cccc(C2=NCCN2)c1)Nc1cccc(C2=NCCN2)c1 [Imidocarb dipropionate]
toxicity to MDOK cells, relative level [1]: intermediate levels | inhibition of BxjG5 growth in vitro, in words [2]: effectively inhibit BxjG5 growth in vitro at nanomolar concentrations | IC50 [2, 10]: 0.03 µM | IC50 [2, 11]: 0.02 µM

Cc1cn(CCN2CCN(c3ccccc3-c3cc(C#N)cc(C(=O)NCCCN4CCCC4)c3)CC2)c2ccccc12 [LLY-507]
inhibition rate on MDOK cells ([1]; concentrations exceeded 10 μM): greater than 70% | IC50 [2, 9]: 4.02 ± 0.74 µM | IC50 [2, 10]: 3.25 ± 0.46 µM | IC50 [2, 11]: 2.58 ± 0.63 µM

O=C([C@@H](Cc1cccc(C(F)(F)F)c1)NS(=O)(=O)c1cc(F)c2c(c1)CCNC2)N1CCCC1 [PFI-2 hydrochloride]
IC50 [2, 9]: 16.5 ± 0.86 µM | IC50 [2, 10]: 10.7 ± 0.82 µM | IC50 [2, 11]: 17.5 ± 1.09 µM

Nc1ncnc2c1ncn2[C@@H]1O[C@H](C[C@@H](N)CC[C@H](N)C(=O)O)[C@@H](O)[C@H]1O [Sinefungin]
inhibition rate on MDOK cells ([1]; concentrations increased to 100 μM): < 30% | IC50 [2, 9]: 2.14 ± 0.07 µM | IC50 [2, 10]: 2.25 ± 0.34 µM | IC50 [2, 11]: 2.89 ± 1.1 µM

CCCc1cc(C)[nH]c(=O)c1CNC(=O)c1cc(-c2ccc(N3CCN(C(C)C)CC3)nc2)cc2c1cnn2C(C)C [UNC-1999]
inhibition rate on MDOK cells ([1]; concentrations exceeded 10 μM): greater than 70% | IC50 [2, 9]: 5.15 ± 1.31 µM | IC50 [2, 10]: 3.88 ± 1 µM | IC50 [2, 11]: 4.7 ± 1.03 µM
